Results published in ChEMBL document CHEMBL4251664, “Biocompatible Boron-Containing Prodrugs of Belinostat for the Potential Treatment of Solid Tumors” (ACS Med Chem Lett, 2018).

How the values were obtained:
[1] = Drug uptake in tumor of ovariectomized nu/nu mouse implanted with human MCF7 cells assessed as (E)-4-((3-(3-(N-phenylsulfamoyl)phenyl)acrylamidooxy)methyl)phenylboronic acid level at 10 mg/kg, sc administered once daily for 22 days measured post last dose by HPLC-MS/MS analysis; type: ADME, organism-based, Neoplasm; details: in vivo, 528 h
In short: (§1)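 After 22 days of 10 mg/kg/day subcutaneous dosing in MCF-7 xenograft mice, animals were sacrificed. Tumours were excised, homogenized and extracted, then analysed by HPLC–MS/MS for belinostat and the free boronic acid. Results are expressed as ng/g tissue.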

HeLa [2] = assay: Prodrug conversion in human HeLa cells assessed as (E)-4-((3-(3-(N-phenylsulfamoyl)phenyl)acrylamidooxy)methyl)phenylboronic acid level after 4 days by UHPLC-MS/MS analysis; type: ADME, cell-based; details: 96 h
In short: (§2)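 MDA-MB-231 or HeLa cells were incubated with the pinacol boronate prodrug, and culture medium was sampled daily from day 1 to day 6. The prodrug, boronic acid forms and belinostat were separated, identified and quantified by HPLC coupled to an Orbitrap mass spectrometer. Results are in ng/mL as mean ± SEM of triplicate experiments.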

HeLa [3] = assay: Prodrug conversion in human HeLa cells assessed as belinostat level after 3 days by UHPLC-MS/MS analysis; type: ADME, cell-based; details: 72 h; in short: as §2
HeLa [4] = assay: Prodrug conversion in human HeLa cells assessed as belinostat level after 2 days by UHPLC-MS/MS analysis; type: ADME, cell-based; details: 48 h; in short: as §2
MDA-MB-231 [5] = assay: Prodrug conversion in human MDA-MB-231 cells assessed as (E)-4-((3-(3-(N-phenylsulfamoyl)phenyl)acrylamidooxy)methyl)phenylboronic acid level after 5 days by UHPLC-MS/MS analysis; type: ADME, cell-based; details: mda-mb-231, 120 h; in short: as §2
MCF7 [6] = assay: Antiproliferative activity against human MCF7 cells after 72 hrs by resazurin dye based fluorescence assay; type: functional, cell-based; details: MCF7, 72 h
MCF7 [7] = assay: Antitumor activity against human MCF7 cells implanted in ovariectomized nu/nu mouse assessed as tumor volume at 10 mg/kg, sc administered once daily for 22 days measured post last dose (reference value: 869 +/- 173 mm3); type: functional
MDA-MB-231 [8] = assay: Prodrug conversion in human MDA-MB-231 cells assessed as belinostat level after 2 days by UHPLC-MS/MS analysis; type: ADME, cell-based; details: mda-mb-231, 48 h; in short: as §2
[9] = Drug uptake in tumor of ovariectomized nu/nu mouse implanted with human MCF7 cells assessed as belinostat level at 10 mg/kg, sc administered once daily for 22 days measured post last dose by HPLC-MS/MS analysis; type: ADME, organism-based, Neoplasm; details: in vivo, 528 h; in short: as §1
NCI-H460 = assay: Antiproliferative activity against human NCI-H460 cells after 72 hrs by resazurin dye based fluorescence assay; type: functional, cell-based; details: NCI-H460, 72 h
Histone deacetylase = assay: Inhibition of HDAC in human cell lysates using fluoro-substrate peptide/fluoro-deacetylated peptide as substrate incubated for 20 mins measured at 1 to 2 mins interval for 30 to 60 mins by fluorescence assay; type: protein assay
MDA-MB-231 [10] = assay: Prodrug conversion in human MDA-MB-231 cells assessed as (E)-4-((3-(3-(N-phenylsulfamoyl)phenyl)acrylamidooxy)methyl)phenylboronic acid level after 1 day by UHPLC-MS/MS analysis; type: ADME, cell-based; details: mda-mb-231, 24 h; in short: as §2
Histone deacetylase 8 = biological target: T1, Histone deacetylase 8 (Homo sapiens, UniProt Q9BY41); assay: Inhibition of human HDAC8 using RHK(Ac)K(Ac)AMC as substrate
T1 sequence (Q9BY41 whole entry): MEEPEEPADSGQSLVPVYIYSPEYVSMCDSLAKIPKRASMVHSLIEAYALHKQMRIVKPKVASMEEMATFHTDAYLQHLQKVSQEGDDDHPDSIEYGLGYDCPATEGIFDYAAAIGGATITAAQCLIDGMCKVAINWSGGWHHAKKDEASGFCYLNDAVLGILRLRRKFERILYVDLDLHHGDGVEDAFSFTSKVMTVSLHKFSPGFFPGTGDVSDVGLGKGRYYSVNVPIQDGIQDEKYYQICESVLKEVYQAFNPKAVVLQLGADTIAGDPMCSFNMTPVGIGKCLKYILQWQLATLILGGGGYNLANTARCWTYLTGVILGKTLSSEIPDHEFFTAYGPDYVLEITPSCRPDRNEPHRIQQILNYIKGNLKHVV

HeLa [11] = assay: Prodrug conversion in human HeLa cells assessed as (E)-4-((3-(3-(N-phenylsulfamoyl)phenyl)acrylamidooxy)methyl)phenylboronic acid level after 6 days by UHPLC-MS/MS analysis; type: ADME, cell-based; details: 144 h; in short: as §2
MCF7 [12] = assay: Antitumor activity against human MCF7 cells implanted in ovariectomized nu/nu mouse assessed as tumor weight at 10 mg/kg, sc administered once daily for 22 days measured post last dose (reference value: 743 +/- 142 mg); type: functional
MDA-MB-231 [13] = assay: Prodrug conversion in human MDA-MB-231 cells assessed as (E)-4-((3-(3-(N-phenylsulfamoyl)phenyl)acrylamidooxy)methyl)phenylboronic acid level after 3 days by UHPLC-MS/MS analysis; type: ADME, cell-based; details: mda-mb-231, 72 h; in short: as §2
HeLa [14] = assay: Antiproliferative activity against human HeLa cells after 72 hrs by resazurin dye based fluorescence assay; type: functional, cell-based
MCF-10A = assay: Cytotoxicity against human MCF10A cells assessed as reduction in cell proliferation at 10 uM after 72 hrs by resazurin dye based fluorescence assay
MDA-MB-231 [15] = assay: Antiproliferative activity against human MDA-MB-231 cells after 72 hrs by resazurin dye based fluorescence assay; type: functional, cell-based; details: MDA-MB-231, 72 h
MDA-MB-231 [16] = assay: Prodrug conversion in human MDA-MB-231 cells assessed as belinostat level after 1 day by UHPLC-MS/MS analysis; type: ADME, cell-based; details: mda-mb-231, 24 h; in short: as §2
HeLa [17] = assay: Prodrug conversion in human HeLa cells assessed as (E)-4-((3-(3-(N-phenylsulfamoyl)phenyl)acrylamidooxy)methyl)phenylboronic acid level after 3 days by UHPLC-MS/MS analysis; type: ADME, cell-based; details: 72 h; in short: as §2
MCF7 [18] = assay: Antitumor activity against human MCF7 cells implanted in ovariectomized nu/nu mouse assessed as tumor volume at 10 mg/kg, sc administered once daily for 22 days measured on day 12 during compound dosing (reference value: 869 +/- 173 mm3); type: functional

CC1(C)OB(c2ccc(CONC(=O)/C=C/c3cccc(S(=O)(=O)Nc4ccccc4)c3)cc2)OC1(C)C
Drug uptake [1]: 51 ng/g | Drug metabolism (HeLa [2]): 107 ng/mL | Drug metabolism (HeLa [3]): 13.4 ng/mL | Drug metabolism (HeLa [4]): 6.6 ng/mL | Drug metabolism (MDA-MB-231 [5]): 145.8 ng/mL | IC50 (MCF7 [6]): 1.46 µM | Activity (MCF7 [7]): 127 mm3 | Drug metabolism (MDA-MB-231 [8]): 27.7 ng/mL | Drug uptake [9]: 57 ng/g | IC50 (NCI-H460): 0.43 µM | EC50 (Histone deacetylase): 0.35 µM | Drug metabolism (MDA-MB-231 [10]): 331.8 ng/mL | EC50 (Histone deacetylase 8): 341 µM | Drug metabolism (HeLa [11]): 49.6 ng/mL | Activity (MCF7 [12]): 109 mg | Drug metabolism (MDA-MB-231 [13]): 246.9 ng/mL | IC50 (HeLa [14]): 0.273 µM | Activity (MCF-10A): Non-Toxic | IC50 (MDA-MB-231 [15]): 0.303 µM | Drug metabolism (MDA-MB-231 [16]): 30.7 ng/mL | Drug metabolism (HeLa [17]): 144.9 ng/mL | Activity (MCF7 [18]): 153 mm3
